These results are taken from ChEMBL document CHEMBL1208724, “A new group of oxime carbamates as reversible inhibitors of fatty acid amide hydrolase” (Bioorg Med Chem Lett, 2010).

SMILES strings stand for the structures. Calls of active or inactive are those of the source. No cut-off for these calls is given here.

Assay [1] deals with Melatonin receptor type 1A (Homo sapiens, UniProt P48039). The assay is described as follows: Displacement of [125I]2-iodomelatonin from human recombinant MT1 receptor expressed in CHO cells. The class given is cell-based.
Melatonin receptor type 1A, sequence (P48039 whole entry): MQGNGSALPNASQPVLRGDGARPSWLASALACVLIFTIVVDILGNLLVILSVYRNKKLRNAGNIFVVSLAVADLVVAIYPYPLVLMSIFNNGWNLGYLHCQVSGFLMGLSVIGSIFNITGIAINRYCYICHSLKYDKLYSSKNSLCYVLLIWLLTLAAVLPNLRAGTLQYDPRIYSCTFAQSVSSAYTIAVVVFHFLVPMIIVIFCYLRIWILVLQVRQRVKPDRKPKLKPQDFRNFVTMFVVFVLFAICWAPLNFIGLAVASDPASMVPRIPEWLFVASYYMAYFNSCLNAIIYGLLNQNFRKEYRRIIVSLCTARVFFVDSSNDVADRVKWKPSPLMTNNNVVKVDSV
Assay [2] can be described thus: Displacement of [3H]flunitrazepam from BZD receptor in rat cerebral cortex. The assay is classed as tissue-based.
Assay [3] has as its target Neuropeptide Y receptor type 1 (Homo sapiens, UniProt P25929). The assay is described as follows: Displacement of [125I]peptide YY from human recombinant Y1 receptor expressed in […] cell. In general terms: In a radioligand displacement assay an active substance lowers the binding of a labelled ligand.
Assay [4] has as its target 5-hydroxytryptamine receptor 5A (Homo sapiens, UniProt P47898). Description: Displacement of [3H]LSD from human recombinant 5HT5A receptor expressed in CHO cells. The class given is cell-based.
Assay [5] deals with C-X-C chemokine receptor type 2 (Homo sapiens, UniProt P25025). The assay is described as follows: Displacement of [125I]IL-8 from human recombinant CXCR2 receptor expressed in HEK293 cells. The class given is cell-based.
C-X-C chemokine receptor type 2, sequence (P25025 whole entry): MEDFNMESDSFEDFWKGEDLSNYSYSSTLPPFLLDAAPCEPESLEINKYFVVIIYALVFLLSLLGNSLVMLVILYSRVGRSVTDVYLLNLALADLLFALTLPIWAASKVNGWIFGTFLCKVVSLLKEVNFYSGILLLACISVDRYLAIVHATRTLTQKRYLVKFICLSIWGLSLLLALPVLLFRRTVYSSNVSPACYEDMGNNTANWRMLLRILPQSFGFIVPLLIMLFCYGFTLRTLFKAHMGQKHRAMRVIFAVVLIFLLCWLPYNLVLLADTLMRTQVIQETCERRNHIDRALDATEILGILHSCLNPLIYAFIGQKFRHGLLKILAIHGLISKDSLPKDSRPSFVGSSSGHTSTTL
Assay [6] has as its target C-C chemokine receptor type 1 (Homo sapiens, UniProt P32246). The assay is described as follows: Displacement of [125I]MIP-1a from human recombinant CCR1 receptor expressed in HEK293 cells. The class given is cell-based.
In another assay the target is Adenosine receptor A3 (Homo sapiens, UniProt P0DMS8). The assay is described as follows: Displacement of [3H]AB-MECA from human recombinant A3 receptor expressed in HEK293 cells. The class given is cell-based.
The target in assay [7] is Adrenergic receptor alpha-1 (Rattus norvegicus, UniProt P15823+P23944+P43140). The assay is described as follows: Displacement of [3H]prazosine from alpha1 receptor in rat cerebral cortex. The assay is classed as tissue-based.
Assay [8] has as its target Transient receptor potential cation channel subfamily V member 1 (Mus musculus, UniProt Q704Y3). The assay is described as follows: Inhibition of mouse TRPV1 receptor.
Assay [9] is described as follows: Displacement of [3H]DADLE from human recombinant delta 2 opioid receptor expressed in CHO cells. The assay is classed as cell-based.
The nature of assay [10]: Displacement of [125I]VIP from human recombinant VIP receptor expressed in H recombinant CHO cells. The class given is cell-based.
For assay [11], the target named is 5-hydroxytryptamine receptor 3A (Homo sapiens, UniProt P46098). Description: Displacement of [3H]BRL 43694 from human recombinant 5HT3 receptor expressed in CHO cells. The class given is cell-based.
Another assay concerns the target Vasopressin V1a receptor (Homo sapiens, UniProt P37288). The assay is described as follows: Displacement of [3H]AVP from human recombinant V1a receptor expressed in H recombinant CHO cells. The assay is classed as cell-based.
The target of assay [12] is Fatty-acid amide hydrolase 1 (Mus musculus) (UniProt O08914). The assay is described as follows: Inhibition of mouse brain FAAH assessed as residual activity. A digest of the protocol: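 FAAH was pre-incubated 20 min with an excess of inhibitor, then dialyzed 18 h at 4 °C against 20 mM Tris–HCl (pH 7.0). Residual activity was assayed before and after dialysis and compared with untreated controls. In a separate run, enzyme was pre-incubated with inhibitor at room temperature for 0–60 min before substrate turnover was measured. Values are means ± S.D. of three independent experiments.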

Assay [13] deals with Voltage-gated L-type calcium channel (Rattus norvegicus, UniProt P22002+Q02485+P27732). Description: Displacement of [3H](-)D 888 from L-type calcium channel in rat cerebral cortex. The class given is tissue-based.
Another assay addresses Histamine H1 receptor (Homo sapiens, UniProt P35367). The assay is described as follows: Displacement of [3H]pyrilamine from human recombinant histamine H1 receptor expressed in HEK293 cells. The class given is cell-based.
The target in assay [14] is 5-hydroxytryptamine receptor 2A (Homo sapiens, UniProt P28223). The assay is described as follows: Displacement of [3H]Ketanserin from human recombinant 5HT2A receptor expressed in HEK293 cells. The class given is cell-based.
Assay [15] has as its target Beta-2 adrenergic receptor (Homo sapiens, UniProt P07550). Description: Displacement of [3H](-)CGP 12177 from human recombinant beta2 receptor expressed in CHO cells. The assay is classed as cell-based.
The target in a further assay is Cannabinoid receptor 2 (Mus musculus, UniProt P47936). The assay is described as follows: Inhibition of mouse brain CB2 receptor.
The target of a further assay is B2 bradykinin receptor (Homo sapiens, UniProt P30411). Description: Displacement of [3H]bradykinin from human recombinant bradykinin B2 receptor expressed in CHO cells. The assay is classed as cell-based.
B2 bradykinin receptor, sequence (P30411 whole entry): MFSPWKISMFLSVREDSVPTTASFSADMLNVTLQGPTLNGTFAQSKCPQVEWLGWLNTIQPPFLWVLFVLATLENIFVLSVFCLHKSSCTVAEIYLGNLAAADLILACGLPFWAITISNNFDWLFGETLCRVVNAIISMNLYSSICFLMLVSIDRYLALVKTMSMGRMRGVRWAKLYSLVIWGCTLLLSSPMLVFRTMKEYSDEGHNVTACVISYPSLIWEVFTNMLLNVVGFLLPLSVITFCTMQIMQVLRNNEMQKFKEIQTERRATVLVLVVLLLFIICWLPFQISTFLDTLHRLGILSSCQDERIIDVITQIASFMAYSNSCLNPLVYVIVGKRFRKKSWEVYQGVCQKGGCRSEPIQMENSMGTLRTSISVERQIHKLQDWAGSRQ
Assay [16] addresses T1, Fatty-acid amide hydrolase 1 (Mus musculus, UniProt O08914).
T1 sequence (O08914 whole entry): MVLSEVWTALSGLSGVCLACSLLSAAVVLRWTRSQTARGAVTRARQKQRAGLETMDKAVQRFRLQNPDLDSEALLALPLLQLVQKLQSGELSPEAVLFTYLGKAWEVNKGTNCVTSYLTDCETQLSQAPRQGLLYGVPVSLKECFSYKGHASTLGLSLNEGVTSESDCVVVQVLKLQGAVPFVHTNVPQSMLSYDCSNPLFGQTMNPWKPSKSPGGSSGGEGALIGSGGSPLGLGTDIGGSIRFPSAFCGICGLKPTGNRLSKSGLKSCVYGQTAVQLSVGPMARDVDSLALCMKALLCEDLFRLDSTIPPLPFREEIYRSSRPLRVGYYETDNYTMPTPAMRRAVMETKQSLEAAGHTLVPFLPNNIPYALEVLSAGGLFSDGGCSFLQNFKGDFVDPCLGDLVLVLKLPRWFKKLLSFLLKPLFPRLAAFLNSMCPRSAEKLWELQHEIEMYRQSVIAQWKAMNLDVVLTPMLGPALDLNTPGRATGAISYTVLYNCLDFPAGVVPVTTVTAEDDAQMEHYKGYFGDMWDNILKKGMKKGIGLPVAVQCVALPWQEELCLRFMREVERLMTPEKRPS
The assay is described as follows: Inhibition of mouse brain FAAH assessed as conversion of [3H-ethanolamine]AEA to [3H]ethanolamine by scintillation counting.

Assay [17] deals with Muscarinic acetylcholine receptor M1 (Homo sapiens, UniProt P11229). The assay is described as follows: Displacement of [3H]pirenzepine from human recombinant muscarinic M1 receptor expressed in CHO cells. The assay is classed as cell-based.
Muscarinic acetylcholine receptor M1, sequence (P11229 whole entry): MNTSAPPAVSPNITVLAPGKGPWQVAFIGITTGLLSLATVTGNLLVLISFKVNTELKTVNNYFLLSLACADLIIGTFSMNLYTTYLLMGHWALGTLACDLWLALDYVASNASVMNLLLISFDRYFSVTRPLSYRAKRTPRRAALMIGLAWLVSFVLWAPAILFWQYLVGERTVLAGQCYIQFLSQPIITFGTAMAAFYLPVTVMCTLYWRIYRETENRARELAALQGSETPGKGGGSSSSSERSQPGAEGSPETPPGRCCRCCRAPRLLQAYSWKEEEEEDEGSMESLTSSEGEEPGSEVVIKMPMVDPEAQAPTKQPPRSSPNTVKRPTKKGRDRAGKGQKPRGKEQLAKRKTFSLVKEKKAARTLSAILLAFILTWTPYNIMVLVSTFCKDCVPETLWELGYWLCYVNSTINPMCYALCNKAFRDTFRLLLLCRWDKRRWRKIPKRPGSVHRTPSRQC
Assay [18] concerns the target Muscarinic acetylcholine receptor M3 (Homo sapiens, UniProt P20309). Description: Displacement of [3H]4-DAMP from human recombinant muscarinic M3 receptor expressed in CHO cells. The class given is cell-based.

C-C chemokine receptor type 1, sequence (P32246 whole entry): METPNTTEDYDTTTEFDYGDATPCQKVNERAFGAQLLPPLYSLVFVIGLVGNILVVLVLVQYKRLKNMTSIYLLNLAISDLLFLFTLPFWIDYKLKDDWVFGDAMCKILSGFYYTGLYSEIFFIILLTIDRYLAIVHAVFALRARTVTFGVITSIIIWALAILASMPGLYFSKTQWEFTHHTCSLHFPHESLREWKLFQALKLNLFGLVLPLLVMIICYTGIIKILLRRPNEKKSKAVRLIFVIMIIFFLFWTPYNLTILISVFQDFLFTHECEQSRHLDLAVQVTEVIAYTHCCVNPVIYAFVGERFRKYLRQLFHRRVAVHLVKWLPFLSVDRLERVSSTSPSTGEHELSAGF
Muscarinic acetylcholine receptor M3, sequence (P20309 whole entry): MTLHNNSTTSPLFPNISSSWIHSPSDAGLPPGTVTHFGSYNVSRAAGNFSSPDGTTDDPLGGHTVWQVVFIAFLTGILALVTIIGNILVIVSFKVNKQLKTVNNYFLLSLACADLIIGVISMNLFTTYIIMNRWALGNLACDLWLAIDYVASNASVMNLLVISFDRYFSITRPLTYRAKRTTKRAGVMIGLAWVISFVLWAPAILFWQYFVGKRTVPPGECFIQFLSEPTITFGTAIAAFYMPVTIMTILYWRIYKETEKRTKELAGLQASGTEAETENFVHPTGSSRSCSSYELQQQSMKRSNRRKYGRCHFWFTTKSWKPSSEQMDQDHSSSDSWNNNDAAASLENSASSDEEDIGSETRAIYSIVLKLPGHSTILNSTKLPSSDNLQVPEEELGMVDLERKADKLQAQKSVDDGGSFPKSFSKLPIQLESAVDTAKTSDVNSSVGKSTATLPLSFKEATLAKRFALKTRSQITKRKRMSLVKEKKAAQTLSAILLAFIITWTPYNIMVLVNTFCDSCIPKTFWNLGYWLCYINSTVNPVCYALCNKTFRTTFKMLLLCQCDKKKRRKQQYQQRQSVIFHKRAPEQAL
Histamine H1 receptor, sequence (P35367 whole entry): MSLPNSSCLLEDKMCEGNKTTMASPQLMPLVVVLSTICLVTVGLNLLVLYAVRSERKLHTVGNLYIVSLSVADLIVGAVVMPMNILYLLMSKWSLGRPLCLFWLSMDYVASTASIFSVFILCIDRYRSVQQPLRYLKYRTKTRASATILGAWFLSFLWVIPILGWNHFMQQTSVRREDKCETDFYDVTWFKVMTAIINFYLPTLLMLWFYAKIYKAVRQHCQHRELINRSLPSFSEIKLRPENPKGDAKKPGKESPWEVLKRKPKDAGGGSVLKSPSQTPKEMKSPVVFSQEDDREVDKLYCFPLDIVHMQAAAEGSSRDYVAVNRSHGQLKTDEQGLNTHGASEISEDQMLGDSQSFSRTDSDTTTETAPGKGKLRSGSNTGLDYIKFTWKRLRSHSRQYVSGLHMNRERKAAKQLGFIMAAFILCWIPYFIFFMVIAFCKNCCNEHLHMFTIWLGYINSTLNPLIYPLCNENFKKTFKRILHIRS
Beta-2 adrenergic receptor, sequence (P07550 whole entry): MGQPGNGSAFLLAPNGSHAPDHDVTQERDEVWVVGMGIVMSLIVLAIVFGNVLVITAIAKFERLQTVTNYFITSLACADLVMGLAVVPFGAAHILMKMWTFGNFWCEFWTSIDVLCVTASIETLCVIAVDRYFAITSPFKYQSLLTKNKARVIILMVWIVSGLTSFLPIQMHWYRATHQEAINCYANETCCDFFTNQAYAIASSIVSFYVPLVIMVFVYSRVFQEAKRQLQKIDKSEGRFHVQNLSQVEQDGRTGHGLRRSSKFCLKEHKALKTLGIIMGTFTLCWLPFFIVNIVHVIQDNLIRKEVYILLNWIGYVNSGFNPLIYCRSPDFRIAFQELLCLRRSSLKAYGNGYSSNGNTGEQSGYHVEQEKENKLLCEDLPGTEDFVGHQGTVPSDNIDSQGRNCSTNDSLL
Vasopressin V1a receptor, sequence (P37288 whole entry): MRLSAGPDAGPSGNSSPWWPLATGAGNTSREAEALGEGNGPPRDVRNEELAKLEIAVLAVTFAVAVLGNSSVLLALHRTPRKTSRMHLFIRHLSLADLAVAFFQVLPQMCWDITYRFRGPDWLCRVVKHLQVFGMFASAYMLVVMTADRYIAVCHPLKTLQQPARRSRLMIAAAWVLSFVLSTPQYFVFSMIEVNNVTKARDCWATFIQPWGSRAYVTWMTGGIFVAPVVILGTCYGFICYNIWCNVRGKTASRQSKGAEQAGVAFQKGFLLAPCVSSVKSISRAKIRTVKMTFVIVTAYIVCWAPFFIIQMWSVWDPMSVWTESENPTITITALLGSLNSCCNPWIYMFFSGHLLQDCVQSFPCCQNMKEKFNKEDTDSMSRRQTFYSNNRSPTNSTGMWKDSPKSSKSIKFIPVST
Transient receptor potential cation channel subfamily V member 1, sequence (Q704Y3 whole entry): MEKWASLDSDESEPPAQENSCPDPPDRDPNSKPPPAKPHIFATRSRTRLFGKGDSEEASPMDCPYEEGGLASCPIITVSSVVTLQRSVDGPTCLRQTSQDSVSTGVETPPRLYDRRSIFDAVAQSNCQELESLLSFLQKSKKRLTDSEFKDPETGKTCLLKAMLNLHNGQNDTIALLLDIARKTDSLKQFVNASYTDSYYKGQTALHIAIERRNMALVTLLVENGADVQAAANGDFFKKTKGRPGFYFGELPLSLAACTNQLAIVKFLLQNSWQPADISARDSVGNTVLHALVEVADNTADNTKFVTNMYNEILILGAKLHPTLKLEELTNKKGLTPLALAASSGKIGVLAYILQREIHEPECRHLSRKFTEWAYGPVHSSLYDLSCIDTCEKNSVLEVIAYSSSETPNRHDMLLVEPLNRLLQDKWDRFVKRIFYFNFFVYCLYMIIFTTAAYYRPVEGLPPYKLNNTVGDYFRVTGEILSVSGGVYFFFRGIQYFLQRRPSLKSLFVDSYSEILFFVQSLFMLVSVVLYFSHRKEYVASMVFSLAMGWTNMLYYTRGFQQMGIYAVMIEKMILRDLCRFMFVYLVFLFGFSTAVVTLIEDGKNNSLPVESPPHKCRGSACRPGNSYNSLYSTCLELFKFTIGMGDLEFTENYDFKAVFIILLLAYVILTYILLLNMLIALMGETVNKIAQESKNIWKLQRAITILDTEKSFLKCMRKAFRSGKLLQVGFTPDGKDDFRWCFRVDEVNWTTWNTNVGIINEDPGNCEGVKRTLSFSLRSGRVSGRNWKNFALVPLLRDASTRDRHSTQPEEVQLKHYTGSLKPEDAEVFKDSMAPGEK

As to `C/C(=N\OC(=O)Nc1ccccc1)c1cccc(-c2cccs2)c1`, the IC50 in assay [1] is more than 10 µM; in assay [2], 1 µM; in [3], more than 10 µM; in assay [4], 1 µM; in assay [5] it was more than 10 µM; in assay [6], more than 10 µM. Moreover, the IC50 at Adenosine receptor A3 was 1 µM; in [7] it was more than 10 µM; in [8], more than 10 µM; in assay [9], 1 µM; in [10] it was more than 10 µM; in [11], more than 10 µM. For the same compound, the 50% inhibitory concentration (IC50) on Vasopressin V1a receptor was more than 10 µM; in [13], more than 10 µM; on Histamine H1 receptor, more than 10 µM; in [14] it was more than 10 µM; in [15] it was more than 10 µM; on Cannabinoid receptor 2 it was 10 µM. The IC50 on B2 bradykinin receptor was more than 10 µM; in [16] it was 0.008 µM; in [17] it was more than 10 µM; in [18] it was more than 10 µM. In assay [12], the inhibition result was “Active”.

As usually defined, the IC50 is the concentration that inhibits the measured activity by half.
